# Experiments:
# [1] = Restoration of e-cadherin expression in human SW620 cells by in-cell-western assay; type: functional, cell-based; conditions: SW-620
# [2] = Restoration of e-cadherin expression in human SW620 cells at 10 uM by in-cell-western assay relative to control; type: functional, cell-based; conditions: SW-620
# Summary of the method: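 In-Cell-Western immunofluorescence read-out of e-cadherin in SW620 colon carcinoma cells after treatment at 10 μM; value is average fold change from two assessments.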
# Cytochrome P450 2C9 = Cytochrome P450 2C9 (Homo sapiens, UniProt P11712); assay: Inhibition of CYP2C9 (unknown origin); type: ADME
# Cytochrome P450 1A2 = molecular target: T1, Cytochrome P450 1A2 (Homo sapiens, UniProt P05177); assay: Inhibition of CYP1A2 (unknown origin); type: ADME
# T1 sequence (P05177 whole entry): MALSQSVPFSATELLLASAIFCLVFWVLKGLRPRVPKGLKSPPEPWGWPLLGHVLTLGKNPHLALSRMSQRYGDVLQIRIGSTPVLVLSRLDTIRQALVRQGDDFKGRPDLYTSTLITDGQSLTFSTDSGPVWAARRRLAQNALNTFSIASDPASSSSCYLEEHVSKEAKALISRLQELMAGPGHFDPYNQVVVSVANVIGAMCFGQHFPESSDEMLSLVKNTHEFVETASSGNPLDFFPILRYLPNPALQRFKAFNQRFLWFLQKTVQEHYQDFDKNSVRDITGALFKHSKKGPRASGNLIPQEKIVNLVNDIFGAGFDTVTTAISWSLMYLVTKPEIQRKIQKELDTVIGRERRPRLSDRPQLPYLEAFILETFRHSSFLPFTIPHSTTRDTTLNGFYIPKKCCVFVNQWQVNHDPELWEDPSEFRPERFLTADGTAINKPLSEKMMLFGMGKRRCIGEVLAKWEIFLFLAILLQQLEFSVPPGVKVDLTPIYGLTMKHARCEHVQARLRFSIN
# Summary of the method: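 CYP1A2 was assessed in a P450 isozyme panel with 3A4, 2C9 and 2D6. The compound was tested at 30 μM, and the value is reported as a threshold relative to that concentration.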
# [3] = Intrinsic clearance in human microsomes; type: ADME, Microsome
# [4] = Intrinsic clearance in mouse microsomes; type: ADME, Microsome
# [5] = Fraction unbound in mouse; type: ADME, organism-based; conditions: in vivo
# Cytochrome P450 3A4 = Cytochrome P450 3A4 (Homo sapiens, UniProt P08684); assay: Inhibition of CYP3A4 (unknown origin); type: ADME
# Cytochrome P450 2D6 = Cytochrome P450 2D6 (Homo sapiens, UniProt P10635); assay: Inhibition of CYP2D6 (unknown origin); type: ADME
# [6] = Intrinsic clearance in rat microsomes; type: ADME, Microsome
# [7] = Fraction unbound in rat; type: ADME, organism-based; conditions: in vivo
# [8] = Fraction unbound in human; type: ADME, organism-based; conditions: in vivo
# Rattus norvegicus = assay: Clearance in Sprague-Dawley rat at 1 mg/kg, iv; type: ADME, organism-based; conditions: in vivo
# Summary of the method: (§1)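 Single 1 mg/kg intravenous dose in male Sprague-Dawley rats; clearance and half-life from plasma pharmacokinetics.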
# [9] = Half life in Sprague-Dawley rat at 1 mg/kg, iv; type: ADME, organism-based; conditions: in vivo; summary of the method: as §1
# Chain of Cytochrome P450 2D6 (P10635 whole entry): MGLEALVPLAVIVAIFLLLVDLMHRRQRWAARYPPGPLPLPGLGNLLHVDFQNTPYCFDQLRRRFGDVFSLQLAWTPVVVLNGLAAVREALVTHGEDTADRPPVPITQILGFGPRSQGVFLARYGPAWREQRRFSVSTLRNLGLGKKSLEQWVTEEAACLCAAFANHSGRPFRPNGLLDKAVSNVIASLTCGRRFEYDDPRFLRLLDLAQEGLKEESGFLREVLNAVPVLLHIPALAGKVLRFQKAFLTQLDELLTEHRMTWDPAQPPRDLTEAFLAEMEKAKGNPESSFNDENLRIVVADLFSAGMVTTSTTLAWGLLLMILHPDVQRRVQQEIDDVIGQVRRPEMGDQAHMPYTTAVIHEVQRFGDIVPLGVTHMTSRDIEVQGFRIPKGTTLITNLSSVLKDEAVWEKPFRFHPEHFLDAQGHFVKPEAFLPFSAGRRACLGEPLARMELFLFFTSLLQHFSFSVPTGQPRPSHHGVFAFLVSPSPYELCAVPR
# Chain of Cytochrome P450 3A4 (P08684 whole entry): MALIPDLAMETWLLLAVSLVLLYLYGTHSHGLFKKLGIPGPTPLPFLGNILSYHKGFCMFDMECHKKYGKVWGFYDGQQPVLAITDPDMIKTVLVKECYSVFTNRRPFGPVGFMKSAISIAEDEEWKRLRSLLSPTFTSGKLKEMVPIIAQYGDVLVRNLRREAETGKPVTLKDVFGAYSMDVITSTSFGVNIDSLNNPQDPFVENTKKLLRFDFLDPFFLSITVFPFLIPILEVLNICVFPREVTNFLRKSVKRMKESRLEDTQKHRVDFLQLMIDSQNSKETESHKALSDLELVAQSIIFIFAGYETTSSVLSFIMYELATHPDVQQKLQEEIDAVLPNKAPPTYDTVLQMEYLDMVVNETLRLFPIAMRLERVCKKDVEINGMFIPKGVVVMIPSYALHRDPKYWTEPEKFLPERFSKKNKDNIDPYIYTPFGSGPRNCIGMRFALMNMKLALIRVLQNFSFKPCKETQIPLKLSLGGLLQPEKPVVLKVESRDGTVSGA
# Chain of Cytochrome P450 2C9 (P11712 whole entry): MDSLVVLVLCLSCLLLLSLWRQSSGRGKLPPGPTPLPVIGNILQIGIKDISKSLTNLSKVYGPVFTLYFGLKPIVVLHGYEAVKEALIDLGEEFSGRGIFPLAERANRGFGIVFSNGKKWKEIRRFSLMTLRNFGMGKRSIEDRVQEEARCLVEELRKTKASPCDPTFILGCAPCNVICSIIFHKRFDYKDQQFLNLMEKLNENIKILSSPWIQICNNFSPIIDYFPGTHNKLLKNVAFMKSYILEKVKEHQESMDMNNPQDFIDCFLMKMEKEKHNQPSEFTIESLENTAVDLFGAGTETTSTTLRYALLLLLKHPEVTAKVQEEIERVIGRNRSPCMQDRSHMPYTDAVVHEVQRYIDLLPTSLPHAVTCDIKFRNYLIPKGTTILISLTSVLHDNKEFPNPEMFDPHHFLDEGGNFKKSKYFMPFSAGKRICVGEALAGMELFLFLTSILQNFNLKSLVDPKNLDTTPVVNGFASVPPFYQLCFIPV
smiles,measurement,setting,value
Nc1cncc(C(=O)NCCCCNC(=O)c2cc(-c3cccs3)on2)n1,EC50,[1],5.6 µM
O=C(NCCCNCc1ccc(O)c(O)c1)c1cc(-c2ccccc2)on1,fold change (FC),[2],1.54
Cn1nc(C(=O)NCCCCc2ccncc2)cc1-c1ccccc1,fold change (FC),[2],1.38
O=C(NCCCNC(=O)c1n[nH]c2ccccc12)c1cc(-c2ccccc2)on1,fold change (FC),[2],1.62
O=C(NCCCNC(=O)c1cc(Br)ccc1O)c1cc(-c2ccccc2)on1,fold change (FC),[2],2.43
Cc1ccc(C(=O)NCCCCNC(=O)c2cc(-c3ccccc3)on2)c(O)n1,EC50,[1],5.6 µM
O=C(NCCCCNC(=O)c1cc(-c2ccccc2)on1)c1cscn1,fold change (FC),[2],3.7
O=C(NCCCNC(=O)c1nccs1)c1cc(-c2ccccc2)on1,EC50,[1],4.8 µM
Cc1c(C(=O)NCCCCc2ccncc2)nn(C)c1-c1ccccc1,fold change (FC),[2],0.75
O=C(NCCCCNC(=O)c1cc(-c2ccccc2)on1)c1ccc(O)c(O)c1,fold change (FC),[2],2.69
O=C(NCCCCNC(=O)c1cccs1)c1cc(-c2cccs2)on1,fold change (FC),[2],3.04
O=C(NCCCCNC(=O)c1cc(I)ccc1O)c1cc(-c2ccccc2)on1,fold change (FC),[2],2.43
O=C(NCCCNC(=O)c1cc(-c2ccccc2)on1)c1cccnc1,fold change (FC),[2],3.05
O=C(NCCCCNC(=O)c1cc(-c2ccccc2)on1)c1cocn1,fold change (FC),[2],3.35
O=C(Cc1ccccc1O)NCCCNC(=O)c1cc(-c2ccccc2)on1,EC50,[1],3.7 µM
O=C(NCCCNCc1c[nH]c2ccccc12)c1cc(-c2ccccc2)on1,fold change (FC),[2],1.44
Cc1ncc(CNCCCNC(=O)c2cc(-c3ccccc3)on2)o1,fold change (FC),[2],1.5
Cc1cc(CNCCCNC(=O)c2cc(-c3ccccc3)on2)on1,fold change (FC),[2],3.4
O=C(NCCCCNC(=O)c1cc(-c2cccs2)on1)c1cccnc1,EC50,[1],5 µM
O=C(NCCCNCc1ccc(O)cc1O)c1cc(-c2ccccc2)on1,fold change (FC),[2],2.33
O=C(Cc1c[nH]c2ccccc12)NCCCCNC(=O)c1cc(-c2ccccc2)on1,EC50,[1],12.6 µM
O=C(NCCCNC(=O)c1cc(-c2ccccc2)on1)c1ccncc1,EC50,[1],8.8 µM
CC(=O)n1cc(CNCCCNC(=O)c2cc(-c3ccccc3)on2)c2ccccc21,EC50,[1],15 µM
N#Cc1ccnc(NCCCNC(=O)c2cc(-c3ccccc3)on2)c1,EC50,[1],12 µM
O=C(NCCCCNC(=O)c1cccnc1O)c1cc(-c2ccccc2)on1,IC50,Cytochrome P450 2C9,> 30 µM
same,IC50,Cytochrome P450 1A2,> 30 µM
same,clearance,[3],0 mL/min/kg
same,clearance,[4],180 mL/min/kg
same,Fu,[5],0.19
same,fold change (FC),[2],5.23
same,IC50,Cytochrome P450 3A4,> 30 µM
same,IC50,Cytochrome P450 2D6,> 30 µM
same,clearance,[6],33 mL/min/kg
same,Fu,[7],0.11
same,Fu,[8],0.01
same,clearance,Rattus norvegicus,18 mL/min/kg
same,half-life,[9],7.6 h
O=C(NCCCNCc1c[nH]c2ncccc12)c1cc(-c2ccccc2)on1,fold change (FC),[2],1.67
O=C(NCCCN1CCOCC1)c1n[nH]c2ccccc12,fold change (FC),[2],0.63
COc1cncc(CNCCCNC(=O)c2cc(-c3ccccc3)on2)c1,fold change (FC),[2],3.58
O=C(NCCCn1ccnc1)c1noc2ccccc12,fold change (FC),[2],1.21
O=C(NCCCNCc1cccnc1)c1cc(-c2ccccc2)on1,fold change (FC),[2],3.06
O=C(NCCCNCc1ccccn1)c1cc(-c2ccccc2)on1,fold change (FC),[2],2.52
O=C(NCCCCNC(=O)c1c[nH]c2ccccc12)c1cc(-c2ccccc2)on1,fold change (FC),[2],2.39
[N-]=[N+]=Nc1ccnc(NCCCNC(=O)c2cc(-c3ccccc3)on2)n1,EC50,[1],5.3 µM
O=C(NCCCCNC(=O)c1cc(-c2ccccc2)on1)c1cccnc1,EC50,[1],7.1 µM
O=C(NCCCCNC(=O)c1ccc(Cl)o1)c1cc(-c2ccccc2)on1,EC50,[1],4.6 µM
CC(CNC(=O)c1cc(-c2cccs2)on1)c1ccncc1 (stereo unspecified),fold change (FC),[2],0.32
O=C(NCCCNC(=O)c1cc(-c2ccccc2)[nH]n1)c1ccncc1,fold change (FC),[2],1.29
O=C(NCCCNCc1ccccc1O)c1cc(-c2ccccc2)on1,fold change (FC),[2],3.59
O=C(NCCCCc1ccncc1)c1cc(-c2ccco2)on1,EC50,[1],4.7 µM
